Compounds with a hit are over-represented: about 5.1% of the library has one in this group of screens.
STAT1 inh: inhibitors of IFN-gamma induced STAT1 signaling. NIH 3T3 STAT1-luciferase reporter, luminescence. inhibition, % at 5.5 µM. actives 0.35% (n = 200,000);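 active = inhibition above a set limit, the mean inhibition across all tested compounds plus 3 SD, cut at about 34% in these data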;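 also: 0% = IFN-gamma with DMSO and 100% = IFN-gamma with 300 µM nifuroxazide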
APP 5'UTR act: activates APP 5'UTR luciferase reporter. actives 1% (n = 190,000). activation, % at 2 µM. SH-SY5Y APP 5'UTR luciferase reporter, luminescence; zero percent = DMSO vehicle wells;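 active = activation above a set limit, based on mean plus 3 SD of controls, cut at about 140% in these data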
STAT3 act: STAT3 signaling activation; U3A cells, IL-6 STAT3-luciferase reporter, luminescence; 100% = signal with IL-6 EC80 alone; activation (% of control), % at 5.6 µM; actives 0.91% (n = 190,000); AID 871;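 active = activation above the screen-wide mean of compound activation plus 3 SD, cut at about 130% in these data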;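 also: 0% = background luminescence of wells with medium and substrate only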
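Material: STAT1-lacking human U3A cells, STAT3 luciferase reporter | Benchmarks: IL-6-only wells as 100% reference | Probe or stimulus: IL-6 (33 ng/mL) | Timing: Compound 1 h, then IL-6 6 h at 37 °C | Detection: Luminescence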
NF-kB expr up: compounds increasing NF-kB expression in human neuronal cells; AID 1239; NF-kB reporter expression; stronger effect = higher value; fold change at 12.5 µM; actives 1.6% (n = 190,000); in the data active = fold change above about 3.3
STAT3 inh: STAT3 signaling inhibition | U3A cells, IL-6 STAT3-luciferase reporter, luminescence; host cell line lacks STAT1 | inhibition, % at 5.5 µM | actives 0.89% (n = 190,000) | AID 862;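 active = inhibition above the mean inhibition across all screened compounds plus 3 SD, cut at about 44% in these data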;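 also: 0% = DMSO only wells and 100% = 100 µM nifuroxazide control wells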
STAT1 act: increases IFN-gamma driven STAT1 reporter signal. NIH 3T3 STAT1-luciferase reporter, luminescence; 100% = IFN-gamma alone, no compound. activation (% of control), % at 5.5 µM. actives 2.6% (n = 200,000). AID 932;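 active = activation above the screen-wide mean activation plus 3 SD, cut at about 130% in these data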;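 also: raw ratio to IFN-gamma control signal so 100% means no change and 0% no light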
STAT1 activ conf: STAT1 activation, confirmation assay | actives 97% (n = 1,200) | shares compounds with STAT1 act | activation (% of control), % at 5.7 µM | AID 1262 | NIH 3T3 STAT1-luciferase reporter, IFN-gamma potentiation, luminescence; 100% = IFN-gamma EC80 alone, no compound;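 active = activation above a set limit carried over from the earlier primary STAT1 screen, cut at about 140% in these data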;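 also: simple ratio to median IFN-gamma plus DMSO wells so 0% means no light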
NFkB act: activates NF-kappaB, counter-screen to STAT1 activators | activation (% of control), % at 5.7 µM | actives 43% (n = 1,200) | HEK293T NF-kB luciferase reporter, TNF-alpha stimulated, luminescence; 100% = TNF-alpha with vehicle only | shares compounds with STAT1 act;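 active = activation above the mean of solvent-only control wells plus 3 SD, set per campaign, cut at about 130% in these data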;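 also: TNF-alpha given at a submaximal dose yielding about 80% of full reporter signal; values are well signal over median control so 100% means no change and 0% no light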
STAT3 act STAT1c: counter-screen for STAT1 activators: human STAT3 activation. shares compounds with STAT1 act. U3A cells STAT3-luciferase reporter, IL-6, luminescence; cells lack STAT1; 100 = IL-6 alone, no compound effect. activation (% of control), % at 5.7 µM. actives 46% (n = 1,200);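 active = activation above the solvent-only control well mean plus 3 SD, set per plate batch, cut at about 110% in these data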;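 also: 0% = no luminescence and 100% = median IL-6 plus DMSO wells; higher means more STAT3 reporter activation so hits are non-selective activators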
An asterisk follows results filed as active; nt = no result given.

SMILES	STAT1 inh	APP 5'UTR act	STAT3 act	NF-kB expr up	STAT3 inh	STAT1 act	STAT1 activ conf	NFkB act	STAT3 act STAT1c
CC(=O)N1N=C(c2ccc(C)cc2)OC1c1ccc(Br)cc1 (stereo not drawn)	-60	38	113	3	-13	154*	182*	148*	117*
COc1ccc(-n2c(C)cc(C(=O)Cn3nnc4ccccc4c3=O)c2C)cc1	-62	18	106	1.3	0	155*	176*	106	99
Cc1cnc(C(=O)Nc2ccc(C(C)C)cc2)cn1	-63	78	85	4.5*	22	159*	180*	136*	95
Cc1ccc(/C=N/NC(=O)c2ccc(Br)o2)s1	-9	42	109	2	-14	108	nt	nt	nt
COc1ccc(-c2csc(Nc3ncccc3C)n2)cc1	-89	154*	104	12*	-1	185*	253*	143*	106
Cc1ccc(-n2nc(C)c3c2OC(N)=C(C#N)C3c2ccncc2)cc1 (stereo not drawn)	12	14	125	1.1	-25	90	nt	nt	nt
CN1C(=O)/C(=C/C=C2\SCCN2C)SC1=S	-63	174*	79	4.4*	24	159*	224*	113	99
Nc1cccn2c(-c3ccc(Cl)c(Cl)c3)cnc12	-55	211*	115	12*	-15	151*	102	131	159*
CN(C)c1ccc(N=C/C=C2/N(C)c3ccccc3C2(C)C)cc1	-80	164*	82	0.6	24	173*	121	117	110
c1ccc(CCc2nc3ccccc3[nH]2)cc1	-23	58	98	1.9	4	119	nt	nt	nt
Clc1ccc(OCc2nc(-c3ccncc3)no2)c(Cl)c1	-81	144*	101	5.8*	3	174*	230*	142*	116*
CNC(=S)Nc1ccccc1-c1ccccc1	-7	18	108	0.97	-5	106	nt	nt	nt
CC(=O)NC1=NN(C(C)=O)C(c2ccc(C)cc2)S1 (stereo not drawn)	1	15	102	1.3	1	98	nt	nt	nt
CC(=O)Nc1cccc(NC(=O)c2cc3ccccc3o2)c1	-62	125	93	3.4*	11	156*	178*	135*	109
N/C(=N\OC(=O)COc1cc(Cl)c(Cl)cc1Cl)c1ccccn1	-66	161*	99	5.4*	8	159*	192*	143*	113*
Nc1nnc(-c2ccc(Cl)c(Cl)c2)s1	-21	1	87	1.5	18	119	nt	nt	nt
Cc1ccc(S(=O)(=O)NCC2CCC(C(=O)NCc3cccs3)CC2)cc1 (stereo not drawn)	2	-13	104	1.2	-2	96	nt	nt	nt
COC(=O)CNC(=O)c1cccs1	12	0	102	1.1	3	89	nt	nt	nt
O=C(Nc1ccc2c(c1)CCC2)c1c(F)cccc1Cl	-84	100	102	4.2*	1	175*	196*	140*	112*
CCOC(=O)CCn1nc(-c2ccc(C)cc2)c2ccccc2c1=O	-1	-11	99	1	4	99	nt	nt	nt
Cc1nn(-c2ccc(C(=O)O)cc2)c(N)c1-c1ccccc1	-66	125	109	4.9*	-9	160*	200*	140*	139*
O=C(N/N=C/C=C/c1ccco1)c1cccnc1	-1	8	103	1	-2	101	nt	nt	nt
c1ccc(-c2nnc(-c3ccccn3)nc2NC2CCCCC2)cc1	-3	-77	95	0.83	7	103	nt	nt	nt
CC1CCc2nc(/C(C#N)=C/c3cccnc3)sc2C1 (stereo not drawn)	-135	168*	103	2.1	-2	220*	286*	146*	113*
CCOC(=O)N1CCN(Cc2ccccc2F)CC1	11	-5	95	0.99	11	90	nt	nt	nt
SMILES	STAT1 inh	APP 5'UTR act	STAT3 act	NF-kB expr up	STAT3 inh	STAT1 act	STAT1 activ conf	NFkB act	STAT3 act STAT1c
CN(C)c1ccc(C(=O)/C=C/c2ccco2)cc1	-76	204*	74	5.6*	32	168*	178*	120	122*
CCn1c(C)cc(/C=C2/NC(=O)N(c3ccccc3)C2=O)c1C	-78	89	101	0.95	0	168*	187*	139*	103
Cc1nn(-c2ccccc2)c(Cl)c1/C=N/Nc1nc2ccccc2[nH]1	-130	126	83	2.2	22	216*	291*	130	104
Nc1nc2ccc(-c3nc4ccccc4o3)cc2s1	-57	157*	84	10*	20	152*	231*	130	102
O=C(Nc1ccc2c(c1)Cc1ccccc1-2)c1ccco1	-81	179*	87	4*	18	174*	211*	139*	102
COCCCN(C(=O)Nc1cccc(Cl)c1)C(C)c1ccccn1 (stereo not drawn)	7	7	104	1	-2	94	nt	nt	nt
CC(C)C(NC(=O)C(NC(=O)C1O[C@@H]2OC(C)(C)O[C@@H]2[C@H]2OC(C)(C)O[C@@H]12)C(C)C)C(=O)O (stereo partly drawn)	0	9	90	1.4	22	99	nt	nt	nt
Cc1cccc(OCC(=O)N(C)CCc2ccccn2)c1	1	10	106	1.2	-5	99	nt	nt	nt
COC(=O)c1ccc(/C=C/C(=O)c2ccc(OC)c(OC)c2)cc1	-3	8	104	0.86	-5	103	nt	nt	nt
Nc1c(-c2ccccc2)cnc2cc(-c3ccccc3)nn12	-65	290*	77	4.8*	34	158*	276*	134*	98
CCCN1C=CC(=C/C=C(\C#N)C(=O)OCC)C=C1	-70	120	113	2.8	-10	164*	183*	124	134*
O=C(Nc1ccc2nsnc2c1)c1ccc2c(c1)OCO2	-58	150*	72	7*	32	154*	214*	126	95
O=C(NC1CC1)C1=C[C@H](C2CCCCC2)C[C@H](OCc2ccc(CO)cc2)O1	-60	-1	nt	1.1	nt	158*	105	101	94
CC(=O)Nc1ccc(CN2CCc3c([nH]c4ccccc34)C2c2ccccn2)cc1 (stereo not drawn)	4	23	127	1.1	-25	96	nt	nt	nt

Assay outcomes from PubChem BioAssay.
